These results are taken from ChEMBL document CHEMBL4431364, “Discovery and synthetic optimization of a novel scaffold for hydrophobic tunnel-targeted autotaxin inhibition” (Bioorg Med Chem, 2016).

Broadly, the inhibition is the change of the read-out against control, counted positive when it falls.

The assay deals with Autotaxin (Homo sapiens, UniProt Q13822). The assay is described as follows: Inhibition of C-terminal FLAG tagged human recombinant ATX expressed in insect sf9 cells at 10 uM using FS-3 as substrate measured every 2 mins for 60 mins by FRET assay. A digest of the protocol:
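10 μM compound with 10 nM human FLAG-fusion ATX in pH 8.0 Tris buffer (30 μM BSA, 1 mM CaCl2, 1 mM MgCl2, 5 mM KCl, 140 mM NaCl) and 1 μM FS-3. Fluorescence at ex 485/em 520 nm read every 2 min for 60 min at 37 °C. Normalized to no-ATX (0%) and ATX without compound (100%). Triplicate.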
Turning to `CCc1nc(C)cc(NCC(=O)C2(O)CC3(C)CCC4C5C=CC(=O)C=C5CCC45C3C25)c1O` (configuration not stated), the inhibition came out at 17.5%.

`O=C(COc1ccccc1Cl)N1CCN(c2ccc([N+](=O)[O-])cc2)CC1`: the inhibition turned out to be 46.1%. Consider `CCc1ccc(OCC(=O)Nc2ccc(-c3nc4ccccc4o3)cc2)cc1`, for which the inhibition turned out to be 34.7%. On to `Cc1cc(NC(=O)CSc2nc3sc4c(c3c(=O)[nH]2)CCC(C(C)(C)C)C4)no1` (configuration not stated), for which the inhibition amounted to 15.4%. Regarding `C=C(C)c1cccc(C(C)(C)NC(=O)N2CCN(C(=O)OCC)CC2)c1`, the inhibition was found to be 10.5%.

`Cc1ccc(SCC(=O)Nc2ccc(C(=O)NC(C)(C)C)cc2)cc1`: the inhibition is 8.67%. As for `COc1ccc(C(=O)Oc2c(Br)cc(Br)c3cccnc23)cc1`, the inhibition was 0.32%. Consider `Cn1ncc2c1ncn1nc(-c3ccc(Cn4cc(Cl)cn4)o3)nc21`, for which the inhibition was -1.86%. For the compound `CC1=NC(c2cccc(C)c2)C(O)=C1/C=C1/C(=O)N(c2ccc(C)cc2C)N=C1C` (configuration not stated), the inhibition is 10.5%.

Regarding `CCCCOc1ccc(S(=O)(=O)N2CC(NCc3ccco3)CC2C(=O)CNO)cc1` (configuration not stated), the inhibition was determined as 38%. `COc1ccc(C2OCC3OC(OC)C(O)C(O)C3O2)cc1OCc1ccccc1` (configuration not stated): the inhibition is -4.83%. For `C=C(Br)C(=O)N1CCN(C(=O)CCSc2ccc3ccccc3c2)CC1`, the inhibition stood at 46.4%. The figure for `Cc1ccc2cc(C#N)c(N3CCCN(C(=O)c4ccc(F)cc4F)CC3)nc2c1` is 46.4%.

With `O=C(Nc1ccccc1)N1CC(O)C(N2CCN(Cc3ccccc3)CC2)C1` (configuration not stated), the inhibition was 2.55%. The figure for `CCOc1ccc(N2C(=O)/C(=C\c3sccc3C)C(C(=O)OC)=C2C)cc1` is 4.09%; for `CC[n+]1c(Cc2nn3c(C)cc(C)nc3[n+]2CC)nn2c(C)cc(C)nc21` it is 2.48%.

For `CC(C)(C)CN(Cc1cccc(CN)c1)C(=O)c1ccc(-c2ccc(F)cc2)nc1`, the inhibition lay within 19.8 to 42.8%.

In the case of `COc1ccc2oc(C(=O)NCCNC(=O)C3C(C=C(C)C)C3(C)C)cc2c1` (configuration not stated), the inhibition came to 25.5%. In the case of `Cc1ccccc1Nc1nc(C2(C)CC3(CC(COCC(C)C)OC3=O)C(=O)O2)cs1` (configuration not stated), the inhibition was found to be 40.8%. For `O=C(CCCc1ccc([N+](=O)[O-])cc1)N1CCN(c2ccccc2F)CC1`, the inhibition was found to be 25.6%. As for `CCCCCCCCCCCC[N+](C)(C)CC(O)C(O)C(O)C(O)CO` (configuration not stated), the inhibition is 36.7%. Turning to `O=S(=O)(c1cc(-c2ccon2)cs1)N1CCN(Cc2ccc3c(c2)OCO3)CC1`, the inhibition stood at 13.4%.

`Cn1ncc(Cl)c1C(=O)NC1CCC(C(C)(C)C)CC1` (configuration not stated): the inhibition worked out at 15%. Turning to `CN(C)CCCCN(CCCN(C)C)Cc1cccc2ccccc12`, the inhibition turned out to be 36.2%.

Consider `COc1ccc(/C=N/c2cc(C)ccc2C)cc1OC`, for which the inhibition was -2.55%. As for `CCOc1ccc(N2C(=O)/C(=C3\C(=O)Nc4ccc(Br)cc43)SC2=S)cc1`, the inhibition was -3.35%. Consider `CSc1cccc2c(C)cc(N3CCN(c4ccc(F)cc4)CC3)nc12`, for which the inhibition was 9.17%.

Turning to `CCc1cc2c(cc(C(=O)NCCc3ccc(OC)c(OC)c3)n2C)s1`, the inhibition was 35.1%. Turning to `O=C(O)c1ccc(N2CCN(C(=O)COc3cccc(C(F)(F)F)c3)CC2)cc1`, the inhibition came to 43%. The figure for `Cc1cc(OCC(=O)Nc2ccc(-c3nc4ncccc4o3)cc2)ccc1Cl` is 4.63%; for `Cc1nn(-c2ccccc2)c(O)c1/N=C1\C(=O)N(C)c2ccc(Br)cc21` it is 1.44%; for `O=C(COc1ccccc1F)N1CCN(c2cccc([N+](=O)[O-])c2)CC1` it is 15.2%. For `CCCCC(CC)C(=O)Nc1nnc(C2CCCCC2)s1` (configuration not stated), the inhibition stood at 7.68%. With `CC(C)CC1C(=O)NC(C)CN1C(=O)c1ccc(-c2ccccc2)cc1` (configuration not stated), the inhibition came to 32.8%. As for `COC(CNCc1cc(Cl)c(CNCC(OC)OC)cc1Cl)OC`, the figure is 18.6%; as for `O=C(COc1ccccc1F)N1CCN(c2ccc([N+](=O)[O-])cc2)CC1`, 35.2%.

`CC(C)(C)CN(Cc1cccc(CN)c1)C(=O)c1ccc(-c2ccccc2)nc1`: the inhibition was 32.5%. With `Cn1cc(Cl)c(C2NN=C(SCC(=O)Nc3ccc(C(C)(C)C)cc3)S2)n1` (configuration not stated), the inhibition is 43.4%. For the compound `CCC(C)c1ccc(OCC(=O)Nc2cc(OC)c(OC)cc2C(=O)O)cc1` (configuration not stated), the inhibition is -8.29%. With `Cc1oc(C(C)(C)C)cc1C(=O)NCCNC(=O)c1cc(C(C)(C)C)oc1C`, the inhibition is 7.68%.

With `COc1ccc(/C(N)=N/OC(=O)COc2ccc(C(C)(C)C)cc2Br)cc1OC`, the inhibition stood at 6.68%. As to `CCCC#CC(=O)NCC(=O)Nc1ccc2c3c(cccc13)-c1ccccc1-2`, the inhibition turned out to be 6.06%.

As to `CCN1CCN(c2cc(C)c3ccc(Cl)cc3n2)CC1`, the inhibition was determined as 14.2%. As to `COc1cc(C(=O)Nc2ccc(C(C)=O)cc2)c(Br)c(OC)c1OC`, the inhibition was 16.9%.

`Cc1nc(N2CCN(c3ccccc3F)CC2)c2c(C)c(C)sc2n1`: the inhibition is -2.48%.

Consider `CC(C)(C)c1ccc(NC(=O)COC(=O)c2ccc([N+](=O)[O-])s2)cc1`, for which the inhibition is 10.7%.

In the case of `O=C(O)c1ccc(N2CCN(C(=O)COc3ccccc3F)CC2)cc1`, the inhibition was determined as 6.1%. Regarding `Cc1c(Cl)c(-c2nnc(NCC(C)C)s2)nn1C`, the inhibition is 7.92%.

For `CC(C)c1ccc(NC(=O)c2cc([N+](=O)[O-])ccc2Cl)cc1`, the inhibition worked out at 12.1%. For the compound `Cc1cc(C(F)(F)F)nc2sc3c(c12)NC(c1c(Br)cnn1C)NC3=O` (configuration not stated), the inhibition is -1.36%. Consider `Cc1ccc2cc3c(nc2c1)sc1c(SCC(=O)NCc2ccco2)ncnc13`, for which the inhibition was found to be 13.4%. `O=S(=O)(c1ccc(OC(F)(F)F)cc1)N1CCC(N2CCN(c3ccccc3F)CC2)CC1`: the inhibition is 8.43%. With `Cn1ncc2c(Cl)nc(-c3cc4cc([N+](=O)[O-])ccc4o3)nc21`, the inhibition is -0.99%. Consider `O=C(c1ccco1)N1CCN(C(=O)C2CCCN2C(=O)CC2C=CCC2)CC1` (configuration not stated), for which the inhibition worked out at 5.7%. Turning to `CC(C)/C=C/C(=O)N1CCN(C(=O)C2CCC3C4CC=C5CC(O)CCC5(C)C4CCC23C)CC1` (configuration not stated), the inhibition is 13.3%. `O=c1/c(=C/C=C/c2ccc([N+](=O)[O-])o2)sc2nc3ccccc3n12`: the inhibition was 5.82%.

Turning to `CCc1ccc2c(c1)c1nnc(SCC(=O)Nc3nnc(C(C)C)s3)nc1n2C`, the inhibition is 21.7%. For `Clc1ccc(Cl)c2c1CC(N1CCN(c3ncccn3)CC1)S2` (configuration not stated), the inhibition stood at 9.03%. `N#C/C(=C\c1ccc(-c2cc([N+](=O)[O-])ccc2Cl)o1)C(=O)Nc1ccccc1C(=O)O`: the inhibition is 3.59%. `CCOC(=O)c1c(C)[nH]c(C(=O)OCC(=O)NCc2ccco2)c1C`: the inhibition stood at 15.6%. Turning to `CON1CC/C(=C\c2cc(C(C)(C)C)c3c(c2)C(C)(C)CO3)C1=O`, the inhibition is 30.3%. On to `COc1ccc(N2C(=O)/C(=C/c3ccc(O)c([N+](=O)[O-])c3)SC2=S)cc1`, for which the inhibition was found to be 4.83%. In the case of `Cc1cc(C(=O)CSc2ccc(Cl)cc2)cc(C)c1OC(=O)N(C)C`, the inhibition was determined as 6.06%. For the compound `COC(=O)c1sc(NC(=O)c2cc(C)ccc2Cl)c(C#N)c1C`, the inhibition is -2.35%. `COc1ccccc1N1CCN(/N=C(\C)c2ccc3ccccc3c2)CC1`: the inhibition is -0.74%. Take `Cc1cc(C)c(C)c(S(=O)(=O)N2CCN(c3ncnc4sc(C)c(C)c34)CC2)c1C`: the inhibition amounted to 19.8%.

As to `Cc1cc(NC(=O)CSc2nc3sc4c(c3c(=O)[nH]2)CCC(C)C4)no1` (configuration not stated), the inhibition is 11%.
